The term inhibition denotes the percentage by which the read-out fell short of the control. One may read the CC50 as the concentration giving 50% cytotoxicity. Read a low CC50 as harm at low concentration. A word on the pEC50: it is −log10 of the EC50, conventionally taken in molar units. By pIC50 is commonly meant −log10 of the IC50, conventionally taken in molar units. A high value points to a low IC50.

Data set [1] deals with 3',5'-cyclic-AMP phosphodiesterase 4B (Homo sapiens) (UniProt Q07343). The experiment in a line: Inhibition of PDE4B2 expressed in COS7 cells assessed as cAMP hydrolysis at 100 uM. The data set is classed as cell-based. To be noted: COS-7.
Data set [2] is described as follows: Cytotoxicity against human CEM-SS cells. The data set is classed as cell-based. The method in brief: (§1)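 Mock-infected CEM-SS or MT-4 cells run alongside the antiviral cultures; CC50 is the concentration causing death of 50% of the cells.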
Data set [3] has as its system Human immunodeficiency virus 1. Nature of the data set: Antiviral activity against HIV1 RF in CEM-SS cells assessed as inhibition of virus-induced cytopathic effect by XTT assay. Type of data set: functional, organism-based. To be noted: Human immunodeficiency virus 1, RF. Summed up:
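CEM-SS cells infected with HIV-1 RF; XTT cytoprotection read-out; EC50 is the concentration that inhibits 50% of viral cytopathic effect.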

Data set [4] concerns the target Human immunodeficiency virus type 1 reverse transcriptase (Human immunodeficiency virus 1, UniProt Q72547). The experiment in a line: Inhibition of HIV1 reverse transcriptase. Summed up: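 Recombinant HIV-1 RT, p66/51 heterodimer; polymerase activity measured with poly(rC).oligo(dG) as template primer.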
Data set [5] concerns Human immunodeficiency virus 2. The experiment in a line: Antiviral activity against HIV2 ROD in MT4 cells assessed as inhibition of virus-induced cytopathic effect by MTT assay. Type of data set: functional, organism-based. Summed up: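 MT-4 cells infected with HIV-2 ROD; protection from cytopathic effect read by MTT assay; EC50 is the concentration blocking 50% of virus-induced cell killing.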
(In general: Protection from cytopathic effect is a common read-out in antiviral testing.)

Data set [6] has as its system Human immunodeficiency virus 1. The experiment in a line: Antiviral activity against HIV1 3B in MT4 cells assessed as inhibition of virus-induced cytopathic effect by MTT assay. The data set is classed as functional, organism-based. To be noted: Human immunodeficiency virus 1, 3B. The method in brief: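 Cytoprotection in MT-4 cells infected with HIV-1 IIIB, read by MTT assay; EC50 taken as the concentration giving 50% inhibition of viral cytopathic effect.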

Data set [7] can be described thus: Cytotoxicity against human MT4 cells. The data set is classed as cell-based. The method in brief:
as §1

SMILES strings stand for the structures. pEC50, pIC50: −log10 of the molar value. The source made the active and inactive calls. The rule behind the calls is not given here. Where only a bound is given, the exact number is not on record here.

3',5'-cyclic-AMP phosphodiesterase 4B (Homo sapiens), sequence (Q07343 whole entry): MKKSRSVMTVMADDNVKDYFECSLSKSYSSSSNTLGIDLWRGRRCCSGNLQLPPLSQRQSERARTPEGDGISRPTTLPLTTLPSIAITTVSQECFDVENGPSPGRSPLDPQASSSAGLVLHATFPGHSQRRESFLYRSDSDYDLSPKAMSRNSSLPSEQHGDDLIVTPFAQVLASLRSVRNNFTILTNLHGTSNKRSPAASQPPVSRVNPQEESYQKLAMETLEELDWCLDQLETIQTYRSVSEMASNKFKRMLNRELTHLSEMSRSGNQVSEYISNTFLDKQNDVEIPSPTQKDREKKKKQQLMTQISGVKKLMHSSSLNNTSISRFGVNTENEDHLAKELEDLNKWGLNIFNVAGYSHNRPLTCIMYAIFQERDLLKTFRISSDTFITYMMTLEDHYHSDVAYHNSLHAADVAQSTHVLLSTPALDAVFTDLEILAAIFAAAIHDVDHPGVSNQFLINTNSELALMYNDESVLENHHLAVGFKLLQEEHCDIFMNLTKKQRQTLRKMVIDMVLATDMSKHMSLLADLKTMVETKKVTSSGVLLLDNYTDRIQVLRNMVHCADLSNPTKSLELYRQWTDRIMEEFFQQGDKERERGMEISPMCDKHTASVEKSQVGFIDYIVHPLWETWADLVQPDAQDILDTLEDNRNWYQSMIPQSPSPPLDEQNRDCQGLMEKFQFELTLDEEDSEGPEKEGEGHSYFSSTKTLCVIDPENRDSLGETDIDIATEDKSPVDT

Take `COC(=O)c1cc(C(=CCCCSC)c2cc(Cl)c(OC)c(C(=O)OC)c2)cc(Cl)c1OC`: the inhibition in data set [1] is 20%. Besides, the CC50 in data set [2] was above 20 µM. Besides, the pEC50 in data set [3] is 5.28. Moreover, the pIC50 in data set [4] was below 4.00.

In the case of `COc1ccc(C2CNC(=O)C2)cc1OC1CCCC1` (stereo not drawn), the inhibition in data set [1] turned out to be 100%.

For `COC(=O)CCC/C=C(\c1cc(C)c(OC)c(C(=O)OC)c1)c1cc(C)c2oc(=O)n(C)c2c1`, the inhibition in data set [1] came to 72%. The result in data set [5] was inactive. For the same compound, the negative logarithm of the EC50 (pEC50) is 7.05 in data set [6] and 7.52 in data set [3].

As for `CCCCCC=C(c1cc(Cl)c(OC)c(C(=O)OC)c1)c1cc(Cl)c(OC)c(C(=O)OC)c1`, the outcome in data set [1] was inactive. The compound further gave a CC50 in data set [2] above 29 µM. In data set [3], the pEC50 was 4.80.

Regarding `COC(=O)CCCC=C(c1cc(Br)c(OC)c(C(=O)OC)c1)c1cc(Br)c(OC)c(C(=O)OC)c1`, the inhibition in data set [1] worked out at 40%. In addition, the outcome in data set [5] was inactive. For the same compound, the negative logarithm of the EC50 (pEC50) in data set [3] is 9.00.

With `COC(=O)c1cc(C(=CCCCc2ccccc2)c2cc(Br)c(OC)c(C(=O)OC)c2)cc(Br)c1OC`, the result in data set [1] was inactive. For the same compound, in data set [5] (Human immunodeficiency virus 2, ROD), the negative-log EC50 (pEC50) was 4.68. The values for the CC50 in data set [7] and in data set [2] were above 198 µM and above 200 µM, respectively. The compound also showed a pIC50 in data set [4] below 4.00.

Regarding `COC(=O)CCCC=C(c1cc(C)c2oc(=O)n(C)c2c1)c1cc(C)c2oc(=O)n(C)c2c1`, in data set [1], the inhibition turned out to be 71%. The result in data set [5] was inactive. In addition, the pEC50 in data set [6] is 6.66; in data set [3], 6.21. Moreover, the 50% cytotoxic concentration (CC50) was determined as 33 µM in data set [7] and 31 µM in data set [2]. Moreover, the pIC50 in data set [4] is 6.30.

Take `Cc1ccnc2c1NC(=O)c1cccnc1N2C1CC1`: the result in data set [5] was inactive.

Source of the values: ChEMBL document CHEMBL1142364, “Investigation of the alkenyldiarylmethane non-nucleoside reverse transcriptase inhibitors as potential cAMP phosphodiesterase-4B2 inhibitors” (Bioorg Med Chem Lett, 2008).
